Each structure is given as a SMILES string. In brackets after ≈: the same amount, converted by molar mass. Starred links: 1 amine or outer side, 2 acyl side, 3 side chain; linkers in the order of their positions; H or OH if unused. Positions of bridges follow the written chain, without caps; N, C: chain ends. Non-standard residues stand in square brackets, D forms with d. Residues, ends and D or L forms follow the SMILES beside them. *: point of attachment. X1 = O=C1C[C@@H](C(=O)[*:2])N([*:1])C[C@H]1CS[C@@H]1CN2CCC1CC2; NMePhe(4-NMe2) = CN[C@@H](Cc1ccc(N(C)C)cc1)C(=O)O; Picolinoyl(3-OH) = O=C(c1ncccc1O)*; Phg = N[C@H](C(=O)O)c1ccccc1; dAbu = CC[C@@H](N)C(=O)O

Our source for the MIC values is ChEMBL document CHEMBL1144297, “Design and synthesis of macrocycles active against vancomycin-resistant enterococci (VRE): the interplay between d-Ala-d-Lac binding and hydrophobic effect” (2005).

In assay [1] the test system is Enterococcus faecium. The assay is described as follows: Minimum inhibitory concentration against vancomycin resistant Enterococci faecium L2215 strain was determined. The assay is classed as functional. Put shortly:
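Standard microdilution MIC assay against strain L2215, a Van-A clinical isolate.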

The next assay concerns Staphylococcus aureus. The assay is described as follows: Minimum inhibitory concentration against Staphylococcus aureus L613 strain was determined.
Assay [2] has as its system Enterococcus faecium. The assay is described as follows: Minimum inhibitory concentration against vancomycin sensitive Enterococci faecium L568 strain was determined. The assay is classed as functional. Put shortly: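 Standard microdilution assay giving the minimum inhibitory concentration. The test organism is strain L568, which is isogenic with L569.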
The subject of assay [3] is Enterococcus faecalis. Description: Minimum inhibitory concentration against vancomycin resistant Enterococci faecalis L560 strain was determined. The assay is classed as functional. Put shortly:
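Standard microdilution MIC assay against strain L560, which forms an isogenic pair with L559.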

Assay [4] concerns Enterococcus faecalis. The assay is described as follows: Minimum inhibitory concentration against vancomycin sensitive Enterococci faecalis L559 strain was determined. Format: functional. Summed up: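 Standard microdilution MIC assay against strain L559, isogenic with L560.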
Where [5] appears, read: Enterococcus faecium, read-out: MIC.
The mark [6] stands for this setting: Enterococcus faecalis, read-out: MIC.

Turning to `CC(=O)N[C@@H]1[C@H](Oc2c3cc4cc2Oc2ccc(cc2Cl)[C@@H](O[C@@H]2O[C@@H](CO)[C@@H](O)[C@H](O)[C@@H]2NC(C)=O)[C@@H]2NC(=O)[C@H](NC(=O)[C@@H]4NC(=O)[C@H]4NC(=O)[C@@H](Cc5ccc(c(Cl)c5)O3)NC(=O)[C@H](N)c3ccc(O)c(c3)Oc3cc(O)cc4c3)c3ccc(O)c(c3)-c3c(O[C@H]4O[C@H](CO)[C@@H](O)[C@@H](O)[C@@H]4O)cc(O)cc3[C@@H](C(=O)O)NC2=O)O[C@@H](CO)[C@@H](O)[C@@H]1O`, the minimum inhibitory concentration (MIC) (as a rule, the smallest concentration in the dilution series that meets the test's criterion for growth inhibition) in the assay with Enterococcus faecium [1] (setting [5]) is above 128 µg/mL; in the assay with Staphylococcus aureus it was 1 µg/mL (≈ 0.566 µM); with Enterococcus faecium [2] (setting [5]) it was 0.5 µg/mL (≈ 0.283 µM); in the assay on Enterococcus faecalis [3] (setting [6]) it was 64 µg/mL (≈ 36.2 µM); in the assay on Enterococcus faecalis [4] (setting [6]), 0.125 µg/mL (≈ 0.0707 µM).
The matching figures for `CCCCCCCCCCCNC(=O)N[C@@H](C(=O)O)C1NC(=O)[C@H](Cc2ccccc2)NC(=O)[C@H](N)Cc2ccc(c([N+](=O)[O-])c2)Oc2cc1cc(O)c2OC.Cl` (some centres not stated): above 128 µg/mL, above 128 µg/mL, 128 µg/mL, above 128 µg/mL and 128 µg/mL.
The matching figures for `CCCCCCCCCCCC(=O)N[C@@H](C(=O)O)C1NC(=O)[C@H](Cc2ccccc2)NC(=O)[C@H](NC(=O)[C@H](N)CC(C)C)Cc2ccc(c([N+](=O)[O-])c2)Oc2cc1cc(OCc1ccccc1)c2OC.Cl` (some centres not stated): 16 µg/mL, 128 µg/mL, 256 µg/mL, 4 µg/mL and 8 µg/mL.
Regarding `COC(=O)[C@@H](C1NC(=O)[C@H](Cc2ccccc2)NC(=O)[C@H](NC(=O)[C@H](N)CC(C)C)Cc2ccc(c([N+](=O)[O-])c2)Oc2cc1cc(OC)c2OC)N(C)C.Cl` (some centres not stated), the MIC in the assay with Staphylococcus aureus is above 128 µg/mL; in the assay with Enterococcus faecium [2] (setting [5]), above 128 µg/mL; in the assay with Enterococcus faecalis [3] (setting [6]) it was 128 µg/mL; in the assay with Enterococcus faecalis [4] (setting [6]), 128 µg/mL.
For `CCCCCCCCCCCC(=O)N[C@@H](C(=O)O)C1NC(=O)[C@H](Cc2ccccc2)NC(=O)[C@H](NC(=O)[C@H](N)CC(C)C)Cc2ccc(cc2)Oc2cc1cc(O)c2OC.Cl` (some centres not stated), the MIC in the assay with Staphylococcus aureus was above 128 µg/mL; in the assay on Enterococcus faecium [2] (setting [5]), above 128 µg/mL; with Enterococcus faecalis [3] (setting [6]), 128 µg/mL; in the assay with Enterococcus faecalis [4] (setting [6]) it was 128 µg/mL.
For the compound `COc1c(O)cc2cc1Oc1ccc(cc1[N+](=O)[O-])C[C@@H](NC(=O)[C@H](N)CC(C)C)C(=O)N[C@@H](Cc1ccccc1)C(=O)NC2[C@@H](NC(C)=O)C(=O)O.Cl` (some centres not stated), the minimal inhibitory concentration (MIC) in the assay on Staphylococcus aureus, with Enterococcus faecium [2] (setting [5]) and in the assay on Enterococcus faecalis [4] (setting [6]) was above 1020 µg/mL in each case.
As to `CCCCCCCCCCCNC(=O)N[C@@H](C(=O)O)C1NC(=O)[C@H](Cc2ccccc2)NC(=O)[C@H](NC(=O)[C@H](N)CC(C)C)Cc2ccc(c([N+](=O)[O-])c2)Oc2cc1cc(OC1OC(O)C(O)C(O)C1NC(=O)CCCCCCCCCCC)c2OC.Cl` (some centres not stated), the minimum inhibitory concentration (MIC) in the assay with Enterococcus faecium [1] (setting [5]) was 32 µg/mL; in the assay on Staphylococcus aureus, above 256 µg/mL; in the assay on Enterococcus faecium [2] (setting [5]) it was 256 µg/mL; in the assay on Enterococcus faecalis [3] (setting [6]) it was 8 µg/mL; with Enterococcus faecalis [4] (setting [6]) it was 8 µg/mL.
Turning to `CCCCCCCCCCCC(=O)NC1C(Oc2cc3cc(c2OC)Oc2ccc(cc2[N+](=O)[O-])C[C@@H](NC(=O)[C@H](N)CC(C)C)C(=O)N[C@@H](Cc2ccccc2)C(=O)NC3[C@@H](NC(C)=O)C(=O)O)OC(O)C(O)C1O.Cl` (some centres not stated), the MIC with Enterococcus faecium [1] (setting [5]) was 1020 µg/mL; in the assay with Staphylococcus aureus, above 1020 µg/mL; with Enterococcus faecium [2] (setting [5]), above 1020 µg/mL; with Enterococcus faecalis [3] (setting [6]) it was 64 µg/mL; in the assay with Enterococcus faecalis [4] (setting [6]), 64 µg/mL.
As for `COC(=O)[C@H](N)C1NC(=O)[C@H](Cc2ccccc2)NC(=O)[C@H](NC(=O)[C@H](N)CC(C)C)Cc2ccc(c([N+](=O)[O-])c2)Oc2cc1cc(O)c2OC.Cl` (some centres not stated), the MIC is above 1020 µg/mL in the assay with Staphylococcus aureus, above 1020 µg/mL in the assay on Enterococcus faecium [2] (setting [5]), 512 µg/mL with Enterococcus faecalis [3] (setting [6]) and 512 µg/mL in the assay with Enterococcus faecalis [4] (setting [6]).
With `CCCCCCCCCCCC(=O)N[C@@H](C(=O)O)C1NC(=O)[C@H](Cc2ccccc2)NC(=O)[C@H](NC(=O)[C@H](N)CC(C)C)Cc2ccc(c([N+](=O)[O-])c2)Oc2cc1cc(O)c2OC.Cl` (stereo in doubt; 2d), the minimum inhibitory concentration (MIC) in the assay with Enterococcus faecium [1] (setting [5]) was 8 µg/mL; in the assay with Staphylococcus aureus, 64 µg/mL; with Enterococcus faecium [2] (setting [5]), 128 µg/mL; in the assay on Enterococcus faecalis [3] (setting [6]) it was 4 µg/mL; in the assay with Enterococcus faecalis [4] (setting [6]), 4 µg/mL.
`CCCCCCCCCCCC(=O)N[C@@H](C(=O)O)C1NC(=O)[C@H](Cc2ccccc2)NC(=O)[C@H](NC(=O)[C@H](N)CC(C)C)Cc2ccc(c([N+](=O)[O-])c2)Oc2cc1cc(O)c2OC.Cl` (stereo in doubt; 2e): the MIC against Enterococcus faecium [1] is 16 µg/mL; in the assay on Enterococcus faecium [2], above 128 µg/mL; against Enterococcus faecalis [3], 8 µg/mL; in the assay with Enterococcus faecalis [4], 8 µg/mL.
`CCN(CC)CCS(=O)(=O)[C@@H]1CCN2C(=O)c3coc(n3)CC(=O)C[C@H](O)/C=C(C)/C=C/CNC(=O)/C=C/[C@@H](C)[C@@H](C(C)C)OC(=O)[C@@H]12.CC[C@H]1NC(=O)[C@@H](NC(=O)c2ncccc2O)[C@@H](C)OC(=O)[C@H](c2ccccc2)NC(=O)[C@@H]2CC(=O)[C@H](CS[C@@H]3CN4CCC3CC4)CN2C(=O)[C@H](Cc2ccc(N(C)C)cc2)N(C)C(=O)[C@@H]2CCCN2C1=O` [QUINUPRISTIN/DALFOPRISTIN] ({Picolinoyl(3-OH)}-T[dAbu]P[NMePhe(4-NMe2)][X1][Phg]; ester 1-C): the MIC in the assay on Enterococcus faecium [1] (setting [5]) came to 4 µg/mL; with Staphylococcus aureus, 1 µg/mL; in the assay on Enterococcus faecium [2] (setting [5]), 4 µg/mL; in the assay with Enterococcus faecalis [3] (setting [6]), 8 µg/mL; with Enterococcus faecalis [4] (setting [6]) it was 4 µg/mL.
Turning to `CN[C@H](CC(C)C)C(=O)N[C@H]1C(=O)N[C@@H](CC(N)=O)C(=O)N[C@H]2C(=O)N[C@H]3C(=O)N[C@H](C(=O)N[C@H](C(=O)O)c4cc(O)cc(O)c4-c4cc3ccc4O)[C@H](O)c3ccc(c(Cl)c3)Oc3cc2cc(c3O[C@@H]2O[C@H](CO)[C@@H](O)[C@H](O)[C@H]2O[C@H]2C[C@](C)(N)[C@H](O)[C@H](C)O2)Oc2ccc(cc2Cl)[C@H]1O` [VANCOMYCIN], the results for the MIC with Enterococcus faecium [1] (setting [5]), in the assay on Enterococcus faecalis [3] (setting [6]) and in the assay on Enterococcus faecalis [4] (setting [6]) were above 128 µg/mL, above 128 µg/mL and 1 µg/mL (≈ 0.69 µM), respectively.
